According to article PMC11615718 (RSC Advances, 2024):
“And” between values parts separate entries of the source, which are not always exact repeats. Equal entries are not always repeated. Where two headings read alike, the source gives them in different places.

Legend:
KCa2.3 = KCa2.3 (Homo sapiens, UniProt Q9UGI6); test: QPatch-HTX patch-clamp, KCa2.3; assay type: cell-based
How it was run: (§1)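 Automated whole-cell patch clamp on a QPatch-HTX. Test compound came from 10 mM DMSO stocks, diluted in fixed ratios into each channel's own extracellular solution, over 300 nM to 30 μM. Each current slope was the mean of five measurements at the end of each liquid period. Activation was normalised per cell to a saturating 30 μM activator applied before washout; otherwise currents were normalised to the last vehicle period. Hill fit used ≥3 cells.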

KCa2.2 = KCa2.2 (Rattus norvegicus, UniProt P70604); test: QPatch-HTX patch-clamp, KCa2.2; assay type: cell-based
KCa2.2, sequence (P70604 whole entry): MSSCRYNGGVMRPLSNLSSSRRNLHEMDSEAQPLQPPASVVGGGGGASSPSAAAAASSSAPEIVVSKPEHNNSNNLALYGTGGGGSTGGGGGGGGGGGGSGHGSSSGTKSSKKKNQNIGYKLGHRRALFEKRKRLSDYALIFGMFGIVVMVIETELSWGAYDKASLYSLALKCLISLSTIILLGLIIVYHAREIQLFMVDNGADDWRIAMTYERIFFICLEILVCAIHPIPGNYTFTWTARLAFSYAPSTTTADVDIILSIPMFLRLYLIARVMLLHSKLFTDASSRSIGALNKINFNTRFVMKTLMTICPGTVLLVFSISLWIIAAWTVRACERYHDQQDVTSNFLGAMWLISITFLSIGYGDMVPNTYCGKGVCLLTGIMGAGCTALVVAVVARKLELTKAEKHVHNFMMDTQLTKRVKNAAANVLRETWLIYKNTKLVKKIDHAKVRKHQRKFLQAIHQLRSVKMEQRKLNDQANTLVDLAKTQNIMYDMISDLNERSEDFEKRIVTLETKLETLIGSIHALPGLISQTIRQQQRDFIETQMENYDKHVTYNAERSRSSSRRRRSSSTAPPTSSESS
How it was run: as §1

KCa3.1 channel = KCa3.1 channel (Homo sapiens, UniProt O15554+P0DP23); test: QPatch-HTX patch-clamp, KCa3.1 activation; assay type: cell-based
KCa3.1 channel, sequence (O15554 whole entry, one chain of several): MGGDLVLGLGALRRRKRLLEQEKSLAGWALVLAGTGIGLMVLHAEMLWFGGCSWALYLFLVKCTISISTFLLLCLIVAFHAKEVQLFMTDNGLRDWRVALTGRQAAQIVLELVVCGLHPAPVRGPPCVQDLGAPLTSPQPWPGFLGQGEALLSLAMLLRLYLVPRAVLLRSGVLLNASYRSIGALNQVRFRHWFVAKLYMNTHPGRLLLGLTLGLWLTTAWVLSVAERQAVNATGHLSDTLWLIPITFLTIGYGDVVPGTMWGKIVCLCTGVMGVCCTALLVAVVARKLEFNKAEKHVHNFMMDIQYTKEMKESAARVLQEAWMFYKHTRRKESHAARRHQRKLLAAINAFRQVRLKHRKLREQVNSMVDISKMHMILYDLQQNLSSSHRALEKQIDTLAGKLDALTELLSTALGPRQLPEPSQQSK
How it was run: as §1

[1] = up to 30 mg kg^−1 i.p., Sprague-Dawley rats; cited from earlier work
[2] = up to 30 mg kg^−1 i.p., mice; cited from earlier work
[3] = test system: small-conductance Ca2+-activated KCa2 channels; details: cited from earlier work
[4] = experimental mice; cited from earlier work
[5] = Tissue biodistribution by LC-MS after 14-day dosing; assay type: in vivo, C57BL/6 mice; details: female, C57BL/6, mouse, ip, 30 mg kg^−1
How it was run: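 After 14 days of daily i.p. dosing (30 mg kg−1 in 3% DMSO/97% peanut oil), brain, kidney and liver were harvested at termination. Pre-weighed organs were homogenised in methanol:dichloromethane (1:1), held 30 min at 4 °C and spun 10 min at 14000 rpm, 4 °C. LC-MS used a C18 column at 40 °C and 0.3 mL min−1, with a water/acetonitrile (0.1% formic acid) gradient from 20% to 95% B over a 10 min run.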

[6] = Plasma pharmacokinetics after single i.p. dose; assay type: in vivo, BALB/c mice; details: 30 mg kg^−1 i.p.
How it was run: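 Female BALB/c mice (7–9 weeks old, n = 4 per time point) received a single i.p. dose of 30 mg kg−1 in 3% DMSO + 97% peanut oil. Blood was taken at 0, 0.25, 0.5, 1, 2, 4, 8 and 24 h. Plasma (20 μL) was mixed with 60 μL methanol:dichloromethane (1:1), then test compound was quantified by LC-MS on a C18 column with a water/acetonitrile (0.1% formic acid) gradient.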

[7] = 14-day i.p. tolerability in mice; assay type: in vivo, C57BL/6 mice; details: 30 mg kg^−1 i.p. daily for 14 days, female C57BL/6
How it was run: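 Female C57BL/6 mice (6–7 weeks old, n = 6 per group) got test compound at 6 mg mL−1 in 3% DMSO + 97% peanut oil. The preparation was thawed, heated to ~60 °C and cooled before dosing. Dose was ~100 μL i.p. (30 mg kg−1) once daily for 14 days; vehicle-injected controls. Body weight was taken every 2–4 days. At day 14, serum AST was measured by colorimetric kit, and organs were paraffin-embedded and H&E-stained.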

[8] = Solubility in DMSO by UV-Vis spectrophotometry; assay type: physicochemical
How it was run: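 Excess test compound (50 mg) was shaken in 500 μL DMSO at 1000 rpm for 24 h, then filtered through 0.22 μm and diluted 100-fold in DMSO. Concentration came from absorbance at the peak, read against a blank-corrected calibration curve at 345 nm. Standards were serial dilutions in DMSO from 0.5 to 0.007 mg mL−1.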

KCa2.3, sequence (Q9UGI6 whole entry): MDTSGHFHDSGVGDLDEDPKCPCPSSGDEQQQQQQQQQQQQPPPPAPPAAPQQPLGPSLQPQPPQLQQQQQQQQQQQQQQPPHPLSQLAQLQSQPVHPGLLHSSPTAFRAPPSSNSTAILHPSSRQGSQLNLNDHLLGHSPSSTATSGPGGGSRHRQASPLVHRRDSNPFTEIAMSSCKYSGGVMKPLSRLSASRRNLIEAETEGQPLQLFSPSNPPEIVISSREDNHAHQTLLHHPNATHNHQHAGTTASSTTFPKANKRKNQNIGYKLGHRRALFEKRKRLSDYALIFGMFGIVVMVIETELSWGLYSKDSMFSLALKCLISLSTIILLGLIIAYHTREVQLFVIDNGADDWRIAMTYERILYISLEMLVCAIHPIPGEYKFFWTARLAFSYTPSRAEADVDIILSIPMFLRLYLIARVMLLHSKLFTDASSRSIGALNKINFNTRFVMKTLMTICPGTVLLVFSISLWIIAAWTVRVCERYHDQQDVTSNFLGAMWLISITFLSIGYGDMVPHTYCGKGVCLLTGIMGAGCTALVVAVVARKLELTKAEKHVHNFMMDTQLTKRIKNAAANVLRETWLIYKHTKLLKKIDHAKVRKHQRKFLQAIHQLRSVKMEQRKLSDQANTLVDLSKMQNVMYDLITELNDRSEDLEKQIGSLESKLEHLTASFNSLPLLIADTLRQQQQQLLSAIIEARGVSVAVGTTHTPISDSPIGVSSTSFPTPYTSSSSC

Row | SMILES | EC50 (KCa2.3) [µM] | EC50 (KCa2.2) [µM] | EC50 (KCa3.1 channel) [µM] | Tolerability [1] | Tolerability [2] | Selectivity for KCa3.1 over KCa2 channels [3] | Effect on blood pressure [4] | concentration at 14 days ([5]; kidney) [ng/g] | concentration at 14 days ([5]; liver) [ng/g] | Cmax relative to EC50 for KCa3.1 activation ([6]; at 15 min) | MRTlast ([6]; female BALB/c mice, plasma) [h] | circulating half-life (t1/2) ([6]; female BALB/c mice, plasma) [h] | Cmax ([6]; female, BALB/c, mouse, plasma, ip, 30 mg/kg, peak plasma concentration (Cmax), female BALB/c mice, at 15 min) | Change in serum aspartate aminotransferase (AST) vs vehicle [7] | Mouse body weight loss vs vehicle [7] | solubility at 24 h [8]
1 | Nc1nc2c(cc(C(F)(F)F)c3ncccc32)s1 [NKV-104, 5-(trifluoromethyl)thiazolo[4,5-f]quinolin-2-amine] | 29.3 | 11.9 | 1.7 | – | – | – | – | – | – | – | – | – | – | – | – | –
2 | Nc1nc2c(ccc3ccccc32)s1 [SKA-31, Naphtho[1,2-d]thiazol-2-ylamine] | – | – | – | well-tolerated | well-tolerated | lacked selectivity | lowered blood pressure | – | – | – | – | – | – | – | – | –
3 | Cc1cc2sc(N)nc2c2cccnc12 [SKA-346, 5-methyl-[1,3]thiazolo[4,5-f]quinolin-2-amine] | – | – | 1.9 | – | – | – | – | 60.7 | 22.5 | about 15 times | 4.82 | 2.84 | 6290 ng/mL and 29.2 µM | did not cause any significant change | no significant mouse body weight loss | 40600 µg/mL and 189000 µM
